Reference: ChEMBL document CHEMBL1255259, “Phosphorothioate-modified oligodeoxynucleotides inhibit human cytomegalovirus replication by blocking virus entry” (Antimicrob Agents Chemother, 2008)
Calls of active or inactive are those of the source. No cut-off for these calls is given here.

Legend:
Human betaherpesvirus 5 [1] = test: Antimicrobial activity against Human cytomegalovirus TB40 expressing EGPF tagged UL32 infected in HELF assessed as inhibition of inhibition of viral adsorption at 0.1 uM after 2 hrs by fluorescence microscopy; type: functional, organism-based
In short: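 Prechilled HELF on coverslips exposed to ODN (0.1 μM) or heparin (30 μg/ml) 1 h at 4°C, then infected with HCMV TB40 UL32-EGFP (MOI 20) 2 h at 4°C to permit attachment only. Washed in ice-cold PBS, fixed in 4% formaldehyde, propidium iodide counterstain; green virions imaged by confocal fluorescence microscopy. Done twice.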

Human betaherpesvirus 5 [2] = test: Antimicrobial activity against Human cytomegalovirus AD169 infected in compound pretreated HELF assessed as expression of immediate early 2 protein by immunoblotting; type: functional, organism-based
In short: (§1)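 HELF pretreated with ODN (1 μM) 1 h before and during infection with HCMV AD169 (MOI 1). Whole-cell extracts taken at set times p.i., run on 8% SDS-PAGE (50 μg protein/lane), immunoblotted with MAbs to IE1/IE2, UL44 (early) or UL99 (late); actin as loading control.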

Human betaherpesvirus 5 [3] = test: Antimicrobial activity against Human cytomegalovirus AD169 infected in compound pretreated HELF measured as immediate early 2 mRNA level by RT-PCR; type: functional, organism-based
Human betaherpesvirus 5 [4] = test: Antimicrobial activity against Human cytomegalovirus AD169 infected in 0.1 uM compound pretreated HELF assessed as viral DNA accumulation measured after 48 hrs post-infection by RT-PCR; type: functional, organism-based
In short: (§2)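 HELF treated with ODN (0.1 μM), then infected with HCMV AD169 (MOI 5). Total genomic DNA collected at 4 and 48 h p.i.; 15 ng analysed by TaqMan real-time PCR for IE1 (50 cycles, 95°C 15 s / 62°C 1 min). Copies normalized to 18S rRNA gene against plasmid standard curve. Means ± SD, three experiments.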

Human betaherpesvirus 5 [5] = test: Antimicrobial activity against Human cytomegalovirus AD169 infected in compound pretreated HELF assessed as inhibition of viral replication measured after 6 days post-infection; type: functional, organism-based; settings: Human betaherpesvirus 5, AD169, HELF
In short: (§3)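 HELF pretreated with ODN 1 h before infection with HCMV AD169 (MOI 1); ODN kept in medium after 2 h adsorption at 37°C. At 6 days p.i., cells plus supernatants sonicated and titrated by plaque assay on HELF; plaques counted microscopically, expressed as PFU/ml (log10) or % of control. IC50/IC90 by linear regression; duplicate wells, three independent experiments, means ± SD.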

[6] = Cytotoxicity against HELF assessed as cell viability by MTT assay after 6 days at <=10 uM; type: cell-based; settings: human, 144 h
In short: (§4)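 HELF exposed to rising ODN concentrations (up to 10 μM) for 6 days; viable cells measured by MTT. CC50 taken as concentration that cuts viability to 50%.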

[7] = Cytotoxicity against HELF assessed as cell viability after 6 days by MTT assay; type: cell-based; settings: human, HELF cells; in short: as §4
Human betaherpesvirus 5 [8] = test: Antimicrobial activity against Human cytomegalovirus AD169 infected in compound pretreated HELF assessed as expression of immediate early 1 protein by immunoblotting; type: functional, organism-based; in short: as §1
unidentified adenovirus = test: Antimicrobial activity against unidentified adenovirus infected in compound pretreated HELF assessed as inhibition of viral replication; type: functional, organism-based
In short: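 HELF pretreated 1 h with ODN (0.1 or 1 μM), infected with an adenovirus clinical isolate (MOI 1); ODN kept after 2 h adsorption. Harvest at 4 days p.i., sonication, plaque titration on HELF. Means ± SD, three experiments.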

Human betaherpesvirus 5 [9] = test: Antimicrobial activity against Human cytomegalovirus AD169 infected in compound pretreated HELF measured as immediate early 1 mRNA level by RT-PCR; type: functional, organism-based
Human betaherpesvirus 5 [10] = test: Antimicrobial activity against Human cytomegalovirus AD169 infected in HELF assessed as inhibition of viral replication at 0.1 uM measured after 6 days post-infection; type: functional, organism-based
Human betaherpesvirus 5 [11] = test: Antimicrobial activity against Human cytomegalovirus AD169 infected in HELF assessed as inhibition of viral replication at 1 uM measured after 6 days post-infection; type: functional, organism-based
Human betaherpesvirus 5 [12] = test: Antimicrobial activity against Human cytomegalovirus AD169 infected in compound pretreated HELF assessed as expression of late protein by immunoblotting; type: functional, organism-based; in short: as §1
Human betaherpesvirus 5 [13] = test: Antimicrobial activity against Human cytomegalovirus isolate AL1 infected in compound pretreated HELF assessed as inhibition of viral replication; type: functional, organism-based; settings: Human betaherpesvirus 5, isolate AL1, HELF
In short: (§5)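 HELF pretreated 1 h with ODN, infected with clinical HCMV isolate (VR1814 or AL1, HUVEC-propagated) at MOI 1; ODN kept after 2 h adsorption. At 6 days p.i., yield titrated on HELF; IC50 from concentration–plaque reduction plot.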

[14] = tested on: Vesicular stomatitis Indiana virus; test: Antimicrobial activity against Vesicular stomatitis Indiana virus infected in compound pretreated HELF assessed as inhibition of viral replication; type: functional, organism-based
In short: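 HELFs exposed to ODN (0.1 or 1 μM) for 1 h, then infected with VSV serotype Indiana at MOI 1 (2 h adsorption, 37°C). ODN kept in the medium until 48 h p.i. Cells and supernatants were pooled, sonicated and titrated by plaque assay on HELFs. Data are means ± standard deviations of three independent experiments, duplicate wells.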

Human betaherpesvirus 5 [15] = test: Antimicrobial activity against Human cytomegalovirus AD169 infected in compound pretreated HELF assessed as expression of early protein by immunoblotting; type: functional, organism-based; in short: as §1
Human betaherpesvirus 5 [16] = test: Antimicrobial activity against Human cytomegalovirus AD169 infected in 0.1 uM compound pretreated HELF assessed as viral DNA accumulation measured after 4 hrs post-infection by RT-PCR; type: functional, organism-based; in short: as §2
Human alphaherpesvirus 1 [17] = test: Antimicrobial activity against Human herpesvirus 1 infected in compound pretreated HELF assessed as inhibition of viral replication at 0.1 uM; type: functional, organism-based
In short: (§6)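 HELF pretreated with ODN (0.1 or 1 μM) 1 h before infection with a clinical HSV-1 isolate at MOI 0.1; ODN kept in medium after 2 h adsorption. Harvest at 48 h p.i., sonication, plaque titration on Vero cells. Means ± SD of three independent experiments.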

Human betaherpesvirus 5 [18] = test: Antimicrobial activity against Human cytomegalovirus isolate 1814 infected in compound pretreated HELF assessed as inhibition of viral replication; type: functional, organism-based; settings: Human betaherpesvirus 5, isolate 1814, HELF; in short: as §5
Human betaherpesvirus 5 [19] = test: Antimicrobial activity against 0.1 uM compound pretreated Human cytomegalovirus AD169 infected in HELF assessed as reduction in viral titer at 4 degC; type: functional, organism-based
In short: (§7)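 HCMV AD169 (10^4 PFU) incubated with ODN at 0.1 μM at 4 or 37°C for various times; samples then diluted to bring ODN below an antivirally active level; residual infectivity titrated by plaque assay on HELF. Means ± SD of three independent experiments.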

[20] = Antimicrobial activity against Murine cytomegalovirus (strain Smith) infected in compound pretreated mouse NIH 3T3 cells assessed as inhibition of viral replication; type: functional, cell-based; settings: Murid betaherpesvirus 1, NIH3T3
In short: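 NIH 3T3 pretreated 1 h with ODN, infected with MCMV Smith (MOI 1); ODN kept after 2 h adsorption at 37°C. Harvest at 6 days p.i., sonication, plaque assay on NIH 3T3; IC50 from plaque reduction. Means ± SD, three experiments.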

Human betaherpesvirus 5 [21] = test: Antimicrobial activity against Human cytomegalovirus AD169 infected in 0.1 uM compound pretreated HELF assessed as inhibition of viral replication measured after 6 days post-infection; type: functional, organism-based; in short: as §3
Human betaherpesvirus 5 [22] = test: Antimicrobial activity against Human cytomegalovirus isolate 1814 infected in compound pretreated HUVEC assessed as inhibition of viral replication; type: functional, organism-based; settings: Human betaherpesvirus 5, isolate 1814, HUVEC
In short: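 HUVEC (passages 2–6, EGM-2 with 2% FBS) pretreated 1 h with ODN and infected with HCMV VR1814 at MOI 1; ODN maintained after 2 h adsorption. Yield at 6 days p.i. titrated on HELF; IC50 from concentration-dependent plaque reduction.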

Human alphaherpesvirus 1 [23] = test: Antimicrobial activity against Human herpesvirus 1 infected in compound pretreated HELF assessed as inhibition of viral replication at 1 uM; type: functional, organism-based; in short: as §6
Human betaherpesvirus 5 [24] = test: Antimicrobial activity against 0.1 uM compound pretreated Human cytomegalovirus AD169 infected in HELF assessed as reduction in viral titer 37 degC; type: functional, organism-based; in short: as §7
Human betaherpesvirus 5 [25] = test: Antimicrobial activity against Human herpesvirus 5 strain AD169 infected in HELF assessed as pp65 nuclear localization at 0.1 uM after 2 hrs […]; type: functional, organism-based
Human betaherpesvirus 5 [26] = test: Antimicrobial activity against Human cytomegalovirus AD169 infected in 1 uM compound pretreated HELF assessed as inhibition of viral replication measured after 6 days post-infection; type: functional, organism-based; in short: as §3

## Cc1cn([C@H]2C[C@H](OP(O)(O)=S)[C@@H](COP(O)(=S)O[C@H]3C[C@H](n4cc(C)c(=O)[nH]c4=O)O[C@@H]3COP(O)(=S)O[C@H]3[C@@H](O)[C@H](n4cnc5c(=O)[nH]c(N)nc54)O[C@@H]3COP(O)(=S)O[C@H]3[C@@H](O)[C@H](n4ccc(N)nc4=O)O[C@@H]3COP(O)(=S)O[C@H]3C[C@H](n4cc(C)c(=O)[nH]c4=O)O[C@@H]3COP(O)(=S)O[C@H]3[C@@H](O)[C@H](n4cnc5c(=O)[nH]c(N)nc54)O[C@@H]3COP(O)(=S)O[C@H]3C[C@H](n4cc(C)c(=O)[nH]c4=O)O[C@@H]3COP(O)(=S)O[C@H]3C[C@H](n4cc(C)c(=O)[nH]c4=O)O[C@@H]3COP(O)(=S)O[C@H]3C[C@H](n4cc(C)c(=O)[nH]c4=O)O[C@@H]3COP(O)(=S)O[C@H]3C[C@H](n4cc(C)c(=O)[nH]c4=O)O[C@@H]3COP(O)(=S)O[C@H]3[C@@H](O)[C@H](n4cnc5c(=O)[nH]c(N)nc54)O[C@@H]3COP(O)(=S)O[C@H]3[C@@H](O)[C@H](n4ccc(N)nc4=O)O[C@@H]3COP(O)(=S)O[C@H]3C[C@H](n4cc(C)c(=O)[nH]c4=O)O[C@@H]3COP(O)(=S)O[C@H]3[C@@H](O)[C@H](n4cnc5c(=O)[nH]c(N)nc54)O[C@@H]3COP(O)(=S)O[C@H]3C[C@H](n4cc(C)c(=O)[nH]c4=O)O[C@@H]3COP(O)(=S)O[C@H]3C[C@H](n4cc(C)c(=O)[nH]c4=O)O[C@@H]3COP(O)(=S)O[C@H]3C[C@H](n4cc(C)c(=O)[nH]c4=O)O[C@@H]3COP(O)(=S)O[C@H]3C[C@H](n4cc(C)c(=O)[nH]c4=O)O[C@@H]3COP(O)(=S)O[C@H]3[C@@H](O)[C@H](n4cnc5c(=O)[nH]c(N)nc54)O[C@@H]3COP(O)(=S)O[C@H]3[C@@H](O)[C@H](n4ccc(N)nc4=O)O[C@@H]3COP(O)(=S)O[C@H]3C[C@H](n4cc(C)c(=O)[nH]c4=O)O[C@@H]3COP(O)(=S)O[C@H]3[C@@H](O)[C@H](n4cnc5c(=O)[nH]c(N)nc54)O[C@@H]3COP(O)(=S)O[C@H]3[C@@H](O)[C@H](n4ccc(N)nc4=O)O[C@@H]3COP(O)(=S)O[C@H]3C[C@H](n4cc(C)c(=O)[nH]c4=O)O[C@@H]3CO)O2)c(=O)[nH]c1=O (stereo partly drawn)
Human betaherpesvirus 5 [1]
  inhibition: inactive
Human betaherpesvirus 5 [2]
  inhibition: Active
Human betaherpesvirus 5 [3]
  inhibition: Active
Human betaherpesvirus 5 [4]
  inhibition: Active
Human betaherpesvirus 5 [5]
  IC50: 20 nM
  IC90: 65 nM
[6]
  Activity: Non-toxic
[7]
  CC50 at 144 h: > 10000 nM
Human betaherpesvirus 5 [8]
  inhibition: Active
Unidentified adenovirus
  inhibition: inactive
Human betaherpesvirus 5 [9]
  inhibition: Active
Human betaherpesvirus 5 [10]
  inhibition: inactive
Human betaherpesvirus 5 [11]
  inhibition: inactive
Human betaherpesvirus 5 [12]
  inhibition: Active
Human betaherpesvirus 5 [13]
  IC50: 44 nM
[14]
  inhibition: inactive
Human betaherpesvirus 5 [15]
  inhibition: Active
Human betaherpesvirus 5 [16]
  inhibition: Active
Human alphaherpesvirus 1 [17]
  inhibition: inactive
Human betaherpesvirus 5 [18]
  IC50: 38 nM
Human betaherpesvirus 5 [19]
  inhibition: inactive
[20]
  IC50: 50 nM
Human betaherpesvirus 5 [21]
  inhibition: Active
Human betaherpesvirus 5 [22]
  IC50: 25 nM
Human alphaherpesvirus 1 [23]
  inhibition: inactive
Human betaherpesvirus 5 [24]
  inhibition: inactive
Human betaherpesvirus 5 [25]
  inhibition: Active
Human betaherpesvirus 5 [26]
  inhibition: Active
